Assay results as given in ChEMBL document CHEMBL2010709, “Pinophilins A and B, inhibitors of mammalian A-, B-, and Y-family DNA polymerases and human cancer cell proliferation” (J Nat Prod, 2012).
pIC50: −log10 of the molar value. Active and inactive are the calls of the source. No cut-off for these calls is given here.

Experiments:
[1] = Inhibition of human His6-tagged DNA polymerase gamma expressed using baculovirus assessed as inhibition of incorporation of dTTP into poly(dA)/oligo(dT)18 after 60 mins
Procedure, shortened: (§1)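 Compound in DMSO was sonicated for 30 s, then held with enzyme (0.05 units final) at 0 °C for 10 min in 50 mM Tris-HCl pH 7.5, 1 mM DTT, 50% glycerol, 0.1 mM EDTA. The mixture was added to the standard reaction mix with poly(dA)/oligo(dT)18 (A/T = 2/1) and dTTP, 37 °C, 60 min. Activity was relative to no-inhibitor control; mean ± SE, three independent experiments.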

BALL-1 = assay: Growth inhibition of human BALL-1 cells after 24 hrs by WST-1 assay; format: functional; details: BALL-1, 24 h
Procedure, shortened: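 Cancer cells were grown in McCoy's 5A with 10% FBS and penicillin/streptomycin, 37 °C, 5% CO2. Cells were seeded at 1 × 10^4 per well, cultured 12 h, then given compound (10 mM DMSO stock diluted in medium, 0.5% DMSO) for 24 h. WST-1 was added for 4 h and absorbance read at 450/630 nm. GI50 given as mean ± SE, five independent experiments.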

Deoxyribonuclease-1 = Deoxyribonuclease-1 (Bos taurus, UniProt P00639); assay: Inhibition of bovine deoxyribonuclease 1 using [3H]-labelled DNA after 30 mins by agarose gel electrophoresis
Sequence of Deoxyribonuclease-1 (P00639 whole entry): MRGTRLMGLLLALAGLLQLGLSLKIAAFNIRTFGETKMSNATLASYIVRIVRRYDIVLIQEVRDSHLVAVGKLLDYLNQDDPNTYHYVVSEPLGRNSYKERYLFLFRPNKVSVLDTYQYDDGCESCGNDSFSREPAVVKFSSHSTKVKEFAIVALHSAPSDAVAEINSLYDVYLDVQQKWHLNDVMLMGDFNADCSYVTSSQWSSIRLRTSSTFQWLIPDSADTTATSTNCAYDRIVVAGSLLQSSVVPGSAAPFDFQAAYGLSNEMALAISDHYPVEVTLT

[2] = biological target: DNA-directed DNA/RNA polymerase mu (Homo sapiens, UniProt Q9NP87); assay: Inhibition of human His-tagged recombinant DNA polymerase mu expressed in Escherichia coli BL21 assessed as inhibition of incorporation of dTTP into poly(dA)/oligo(dT)18 after 60 mins; procedure, shortened: as §1
Sequence of DNA-directed DNA/RNA polymerase mu (Q9NP87 whole entry): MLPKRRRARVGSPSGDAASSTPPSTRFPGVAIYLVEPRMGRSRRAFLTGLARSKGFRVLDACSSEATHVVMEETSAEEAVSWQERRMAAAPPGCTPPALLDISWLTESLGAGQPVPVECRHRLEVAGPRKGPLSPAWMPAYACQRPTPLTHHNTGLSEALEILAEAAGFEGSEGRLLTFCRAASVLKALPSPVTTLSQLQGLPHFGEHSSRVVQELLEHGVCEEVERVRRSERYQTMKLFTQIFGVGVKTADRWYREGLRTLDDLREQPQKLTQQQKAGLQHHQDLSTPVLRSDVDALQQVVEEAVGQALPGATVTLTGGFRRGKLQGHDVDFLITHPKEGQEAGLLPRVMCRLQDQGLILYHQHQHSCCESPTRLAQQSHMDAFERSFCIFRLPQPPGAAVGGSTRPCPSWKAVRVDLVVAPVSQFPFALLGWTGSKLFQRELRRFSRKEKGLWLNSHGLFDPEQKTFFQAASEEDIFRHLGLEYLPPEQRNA

DNA polymerase lambda = biological target: T1, DNA polymerase lambda (Homo sapiens, UniProt Q9UGP5); assay: Inhibition of human recombinant His-tagged DNA polymerase lambda expressed in Escherichia coli assessed as inhibition of incorporation of dTTP into poly(dA)/oligo(dT)18 after 60 mins; procedure, shortened: as §1
T1 sequence (Q9UGP5 whole entry): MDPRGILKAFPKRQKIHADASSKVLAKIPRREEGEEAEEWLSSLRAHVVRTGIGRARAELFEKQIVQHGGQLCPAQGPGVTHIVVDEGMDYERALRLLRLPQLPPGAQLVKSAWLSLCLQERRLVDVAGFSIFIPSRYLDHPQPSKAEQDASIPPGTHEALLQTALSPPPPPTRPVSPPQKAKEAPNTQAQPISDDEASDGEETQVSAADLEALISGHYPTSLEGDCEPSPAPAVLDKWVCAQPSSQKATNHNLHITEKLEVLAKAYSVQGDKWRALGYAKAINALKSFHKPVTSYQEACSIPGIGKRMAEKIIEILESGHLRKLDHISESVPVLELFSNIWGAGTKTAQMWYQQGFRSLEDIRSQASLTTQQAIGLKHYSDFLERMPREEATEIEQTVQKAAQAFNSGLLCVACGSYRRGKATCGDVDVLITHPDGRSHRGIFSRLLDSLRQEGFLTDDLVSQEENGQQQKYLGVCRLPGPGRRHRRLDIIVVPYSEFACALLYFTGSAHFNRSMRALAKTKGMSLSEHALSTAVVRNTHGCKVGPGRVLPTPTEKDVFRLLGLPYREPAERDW

[3] = Inhibition of rice cv. Nipponbare recombinant C-terminal-His6-tagged DNA polymerase lambda expressed in Escherichia coli assessed as inhibition of incorporation of dTTP into poly(dA)/oligo(dT)18 after 60 mins; parameters: species or system Oryza sativa; procedure, shortened: as §1
DNA polymerase kappa = biological target: T2, DNA polymerase kappa (Homo sapiens, UniProt Q9UBT6); assay: Inhibition of human C-terminal-His6-tagged DNA polymerase kappa expressed in Escherichia coli assessed as inhibition of incorporation of dTTP into poly(dA)/oligo(dT)18 after 60 mins; procedure, shortened: as §1
T2 sequence (Q9UBT6 whole entry): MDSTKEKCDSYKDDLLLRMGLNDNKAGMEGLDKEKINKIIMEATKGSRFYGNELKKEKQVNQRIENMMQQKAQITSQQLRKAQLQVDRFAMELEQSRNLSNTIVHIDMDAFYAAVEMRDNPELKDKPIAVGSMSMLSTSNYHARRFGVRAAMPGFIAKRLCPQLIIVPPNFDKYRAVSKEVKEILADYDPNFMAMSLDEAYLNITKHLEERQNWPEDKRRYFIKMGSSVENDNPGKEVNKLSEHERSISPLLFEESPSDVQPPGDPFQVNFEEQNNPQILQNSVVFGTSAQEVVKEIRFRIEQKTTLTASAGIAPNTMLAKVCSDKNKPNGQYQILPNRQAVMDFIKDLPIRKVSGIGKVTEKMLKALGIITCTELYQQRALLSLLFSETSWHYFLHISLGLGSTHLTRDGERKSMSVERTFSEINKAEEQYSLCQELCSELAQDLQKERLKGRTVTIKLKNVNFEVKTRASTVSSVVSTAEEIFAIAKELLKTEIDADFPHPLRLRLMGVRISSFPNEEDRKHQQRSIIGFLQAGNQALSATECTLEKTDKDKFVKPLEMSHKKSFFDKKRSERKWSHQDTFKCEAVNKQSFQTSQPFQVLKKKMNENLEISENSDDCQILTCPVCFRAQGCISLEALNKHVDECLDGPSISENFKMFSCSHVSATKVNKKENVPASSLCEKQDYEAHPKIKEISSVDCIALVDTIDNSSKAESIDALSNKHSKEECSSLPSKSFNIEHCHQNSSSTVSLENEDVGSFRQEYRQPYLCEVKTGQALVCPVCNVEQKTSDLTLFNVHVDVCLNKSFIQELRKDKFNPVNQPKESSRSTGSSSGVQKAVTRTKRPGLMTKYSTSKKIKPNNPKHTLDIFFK

Tequatrovirus T4 = assay: Inhibition of T4 bacteriophage DNA polymerase assessed as inhibition of incorporation of dTTP into activated DNA primer after 60 mins

Row | SMILES | pIC50 [1] | GI50 (BALL-1) [µM] | pIC50 (Deoxyribonuclease-1) | pIC50 [2] | pIC50 (DNA polymerase lambda) | pIC50 [3] | pIC50 (DNA polymerase kappa) | inhibition (Tequatrovirus T4)
1 | Cc1cc(O)cc(O)c1C(=O)O[C@H]1[C@@H]2COC(/C=C/CO)=CC2=CC(=O)[C@@]1(C)O [PINOPHILIN B] | 4.03 | 90.4 | < 3.70 | < 3.70 | < 3.70 | < 3.70 | 4.05 | inactive
2 | C/C=C/C1=CC2=CC(=O)[C@@](C)(O)[C@@H](OC(=O)c3c(C)cc(O)cc3O)[C@@H]2CO1 | 4.17 | 62 | < 3.70 | < 3.70 | < 3.70 | < 3.70 | 4.22 | inactive
3 | C/C=C/C1=CC2=CC(=O)[C@@](C)(OC(=O)c3c(C)cc(O)cc3O)[C@@H](O)[C@@H]2CO1 [PINOPHILIN A] | 4.25 | 50.2 | < 3.70 | < 3.70 | < 3.70 | < 3.70 | 4.31 | inactive
